Measurements taken from ChEMBL document CHEMBL1144169, “Synthesis and cytotoxic activity of heterocyclic ring-substituted betulinic acid derivatives” (Bioorg Med Chem Lett, 2008).
Values after ≈ are worked out from the molar mass of the structure shown.

Columns and labels:
PA-1 = test: Cytotoxicity against human PA-1 cells after 72 hrs by MTT assay; format: functional, cell-based; conditions: PA-1, 72 h
Procedure, shortened: (§1)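 Cells harvested from 70–80% confluent cultures by trypsin/EDTA and seeded at 5000 cells/well in DMEM for 24 h. Compounds were dissolved in DMSO and diluted in medium to 0.5–20, with final DMSO below 1%. After 72 h at CO2, MTT was added for 3 h at 37 °C. Medium was replaced with DMSO and OD read at 540 nm. IC50 ± SD, three independent experiments.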

DU-145 = test: Cytotoxicity against human DU145 cells after 72 hrs by MTT assay; format: functional, cell-based; conditions: DU-145, 72 h; procedure, shortened: as §1
SW-620 = test: Cytotoxicity against human SW620 cells after 72 hrs by MTT assay; format: functional, cell-based; conditions: SW-620, 72 h; procedure, shortened: as §1
HBL-100 = test: Cytotoxicity against human HBL100 cells after 72 hrs by MTT assay; format: functional, cell-based; conditions: HBL-100, 72 h; procedure, shortened: as §1
MIA PaCa-2 [1] = test: Cytotoxicity against human MIA PaCa2 cells after 72 hrs by MTT assay; format: functional, cell-based; conditions: MIA PaCa-2, 72 h; procedure, shortened: as §1
A549 = test: Cytotoxicity against human A549 cells after 72 hrs by MTT assay; format: functional, cell-based; conditions: A549, 72 h; procedure, shortened: as §1
K562 = test: Cytotoxicity against human K-562 cells after 72 hrs by MTT assay; format: functional, cell-based; conditions: K562, 72 h
NIH3T3 [2] = test: Cytotoxicity against mouse NIH3T3 cells after 72 hrs by MTT assay; format: cell-based; conditions: NIH3T3, 72 h; procedure, shortened: as §1
MIA PaCa-2 [3] = test: Selectivity index, ratio of IC50 for mouse NIH3T3 cells to IC50 for human MIA PaCa2 cells; format: functional
NIH3T3 [4] = test: Selectivity index, ratio of IC50 for mouse NIH3T3 cells to IC50 for human SW620 cells; format: functional

Row | SMILES | IC50 (PA-1) [µg/mL] | IC50 (DU-145) [µg/mL] | IC50 (SW-620) [µg/mL] | IC50 (HBL-100) [µg/mL] | IC50 (MIA PaCa-2 [1]) [µg/mL] | IC50 (A549) [µg/mL] | IC50 (K562) [µg/mL] | IC50 (NIH3T3 [2]) [µg/mL] | Ratio IC50 (MIA PaCa-2 [3]) | Ratio IC50 (NIH3T3 [4])
1 | C=C(C)[C@@H]1CC[C@]2(C(=O)O)CC[C@]3(C)[C@H](CC[C@@H]4[C@@]5(C)Cc6c([nH]c7ccc(Cl)cc67)C(C)(C)[C@@H]5CC[C@]43C)[C@@H]12 | 2.5 (≈ 4.45 µM) | 4.9 (≈ 8.72 µM) | 2.7 (≈ 4.8 µM) | 11.8 (≈ 20.9 µM) | 2.44 (≈ 4.34 µM) | 7.14 (≈ 12.7 µM) | 9.61 (≈ 17.1 µM) | 4.6 (≈ 8.18 µM) | 2 | –
2 | C=C(C)[C@@H]1CC[C@]2(C(=O)O)CC[C@]3(C)[C@H](CC[C@@H]4[C@@]5(C)Cc6c([nH]c7ccc(OC)cc67)C(C)(C)[C@@H]5CC[C@]43C)[C@@H]12 | 5.8 (≈ 10.4 µM) | 5.75 (≈ 10.3 µM) | 8.4 (≈ 15.1 µM) | 12.8 (≈ 22.9 µM) | 6.4 (≈ 11.5 µM) | 8.2 (≈ 14.7 µM) | > 20 | 7.5 (≈ 13.4 µM) | – | –
3 | CC(C)[C@@H]1CC[C@]2(C(=O)O)CC[C@]3(C)[C@H](CC[C@@H]4[C@@]5(C)Cc6c(oc7ccccc67)C(C)(C)[C@@H]5CC[C@]43C)[C@@H]12 | > 20 | > 20 | > 20 | > 20 | 8.8 (≈ 16.6 µM) | 7.1 (≈ 13.4 µM) | 15.3 (≈ 28.8 µM) | 20 (≈ 37.7 µM) | – | –
4 | C=C(C)[C@@H]1CC[C@]2(C(=O)O)CC[C@]3(C)[C@H](CC[C@@H]4[C@@]5(C)Cc6c([nH]c7cc(Cl)cc(Cl)c67)C(C)(C)[C@@H]5CC[C@]43C)[C@@H]12 | > 20 | > 20 | > 20 | > 20 | > 20 | 5.5 (≈ 9.22 µM) | > 20 | 4.1 (≈ 6.87 µM) | – | –
5 | C=C(C)[C@@H]1CC[C@]2(C(=O)O)CC[C@]3(C)[C@H](CC[C@@H]4[C@@]5(C)CC[C@H](O)C(C)(C)[C@@H]5CC[C@]43C)[C@@H]12 [BETULINIC ACID] | 11.5 (≈ 25.2 µM) | > 20 | 13.3 (≈ 29 µM) | 5.02 (≈ 11 µM) | 10.3 (≈ 22.6 µM) | 3 (≈ 6.57 µM) | 3.25 (≈ 7.12 µM) | 4.37 (≈ 9.57 µM) | – | –
6 | CC(C)[C@@H]1CC[C@]2(C(=O)O)CC[C@]3(C)[C@H](CC[C@@H]4[C@@]5(C)Cc6c([nH]c7ccc(Cl)cc67)C(C)(C)[C@@H]5CC[C@]43C)[C@@H]12 | 6.6 (≈ 11.7 µM) | 6.5 (≈ 11.5 µM) | 5.9 (≈ 10.5 µM) | > 20 | 15.2 (≈ 26.9 µM) | 8.8 (≈ 15.6 µM) | > 20 | 19 (≈ 33.7 µM) | – | –
7 | C=C(C)[C@@H]1CC[C@]2(C(=O)O)CC[C@]3(C)[C@H](CC[C@@H]4[C@@]5(C)Cc6c([nH]c7ccc(F)cc67)C(C)(C)[C@@H]5CC[C@]43C)[C@@H]12 | > 20 | > 20 | 9.16 (≈ 16.8 µM) | > 20 | 17.4 (≈ 31.9 µM) | 17.8 (≈ 32.6 µM) | 10.9 (≈ 20.1 µM) | > 20 | – | –
8 | CC(C)[C@@H]1CC[C@]2(C(=O)O)CC[C@]3(C)[C@H](CC[C@@H]4[C@@]5(C)Cc6c(n(C)c7ccccc67)C(C)(C)[C@@H]5CC[C@]43C)[C@@H]12 | > 20 | > 20 | > 20 | 14.1 (≈ 26 µM) | 5.4 (≈ 9.93 µM) | 6.5 (≈ 12 µM) | 10.8 (≈ 20 µM) | > 20 | – | –
9 | C=C(C)[C@@H]1CC[C@]2(C(=O)NCC(=O)O)CC[C@]3(C)[C@H](CC[C@@H]4[C@@]5(C)Cc6c([nH]c7ccccc67)C(C)(C)[C@@H]5CC[C@]43C)[C@@H]12 | 3 (≈ 5.13 µM) | 7 (≈ 12 µM) | 8.7 (≈ 14.9 µM) | > 20 | 0.67 (≈ 1.15 µM) | 3.53 (≈ 6.04 µM) | 11.9 (≈ 20.4 µM) | 0.68 (≈ 1.16 µM) | – | –
10 | C=C(C)[C@@H]1CC[C@]2(C(=O)O)CC[C@]3(C)[C@H](CC[C@@H]4[C@@]5(C)Cc6c(n(C)c7ccccc67)C(C)(C)[C@@H]5CC[C@]43C)[C@@H]12 | > 20 | 20 (≈ 36.9 µM) | > 20 | 19.5 (≈ 36 µM) | 5.34 (≈ 9.86 µM) | 6.9 (≈ 12.7 µM) | 7.73 (≈ 14.3 µM) | 15.1 (≈ 27.9 µM) | – | –
11 | C=C(C)[C@@H]1CC[C@]2(C(=O)NCC(=O)O)CC[C@]3(C)[C@H](CC[C@@H]4[C@@]5(C)Cc6c([nH]c7ccc(Cl)cc67)C(C)(C)[C@@H]5CC[C@]43C)[C@@H]12 | 6.66 (≈ 10.8 µM) | 10.3 (≈ 16.7 µM) | 10.4 (≈ 16.8 µM) | 16.5 (≈ 26.6 µM) | 10.7 (≈ 17.3 µM) | 12.4 (≈ 20 µM) | > 20 | 11.2 (≈ 18.1 µM) | – | –
12 | CC(C)[C@@H]1CC[C@]2(C(=O)O)CC[C@]3(C)[C@H](CC[C@@H]4[C@@]5(C)Cc6c([nH]c7ccc(F)cc67)C(C)(C)[C@@H]5CC[C@]43C)[C@@H]12 | > 20 | > 20 | 7.28 (≈ 13.3 µM) | > 20 | 8.4 (≈ 15.3 µM) | 8.89 (≈ 16.2 µM) | 14 (≈ 25.6 µM) | 14.6 (≈ 26.6 µM) | – | –
13 | C=C(C)[C@@H]1CC[C@]2(C(=O)O)CC[C@]3(C)[C@H](CC[C@@H]4[C@@]5(C)Cc6c([nH]c7c(Cl)cccc67)C(C)(C)[C@@H]5CC[C@]43C)[C@@H]12 | 6.39 (≈ 11.4 µM) | 11.7 (≈ 20.7 µM) | 2 (≈ 3.56 µM) | 11.8 (≈ 21 µM) | 11.6 (≈ 20.6 µM) | 8.7 (≈ 15.5 µM) | 9.26 (≈ 16.5 µM) | 11.8 (≈ 21 µM) | – | 6
14 | C=C(C)[C@@H]1CC[C@]2(C(=O)O)CC[C@]3(C)[C@H](CC[C@@H]4[C@@]5(C)Cc6c([nH]c7ccccc67)C(C)(C)[C@@H]5CC[C@]43C)[C@@H]12 | 6.01 (≈ 11.4 µM) | 8.86 (≈ 16.8 µM) | 5.15 (≈ 9.76 µM) | 10.3 (≈ 19.5 µM) | 6.7 (≈ 12.7 µM) | 7.6 (≈ 14.4 µM) | 10 (≈ 19 µM) | 6.9 (≈ 13.1 µM) | – | –
15 | C=C(C)[C@@H]1CC[C@]2(C(=O)O)CC[C@]3(C)[C@H](CC[C@@H]4[C@@]5(C)Cc6c([nH]c7c(F)cccc67)C(C)(C)[C@@H]5CC[C@]43C)[C@@H]12 | – | > 20 | > 20 | 3.5 (≈ 6.41 µM) | 3.3 (≈ 6.05 µM) | 3 (≈ 5.5 µM) | 8.7 (≈ 15.9 µM) | 2.1 (≈ 3.85 µM) | – | –
